Consider one molecule from ChEMBL document CHEMBL4354813, “Design, Synthesis, and Pharmacological Evaluation of Potent Positive Allosteric Modulators of the Glucagon-like Peptide-1 Receptor (GLP-1R)” (J Med Chem, 2020).

In one series the test system is Mus musculus. As to the kind of experiment: Suppression of blood glucose concentration in GLP1(9-36)NH2-treated ob/ob C57Bl/6J mouse model of T2DM at 30 mg/kg, po dosed 1 hrs before test and treated with 60 mg/kg, po OATP/MRP2 inhibitor rifampicin 2.5 hrs prior to oral glucose-tolerance test. The class given is functional, organism-based. The essentials: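 Male ob/ob mice aged 10–11 weeks, n=7, randomised on blood glucose and fasted overnight. Rifampicin 60 mg/kg p.o. 2.5 h before the oGTT, compound 30 mg/kg p.o. 1 h before, GLP1(9-36)NH2 i.p. 15 min before, each given as indicated. Glucose 2 g/kg orally. Tail-vein glucose by glucometer at 0, 15, 30, 60 and 90 min.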

In the next series the target is Cytochrome P450 3A4 (Homo sapiens, UniProt P08684). As to the kind of experiment: Inhibition of CYP3A4 (unknown origin) using midazolam substrate. The class given is ADME.
The nature of series [1]: Clearance in human hepatocytes assessed per million cells by LC-MS/MS analysis. The class given is ADME, cell-based, Hepatocyte. Put shortly: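 Intrinsic clearance in primary human hepatocytes ([…] as printed) or mouse hepatocytes, compound 0.5–5 µM; quinidine or ketoconazole added to define CYP2D6/CYP3A4 contribution; LC-MS/MS analysis.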
Series [2] can be described thus: Clearance in C57Bl6 mouse at 3 mg/kg, iv administered as single dose measured up to 24 hrs ESI-LC/MS-MS analysis. The class given is ADME, organism-based. The note with it: in vivo. The essentials: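 Female C57Bl6 mice (n=24) given single 3 mg/kg i.v. in solution (75% water : 25% of 75% Glycoferol/25% Cremophor); plasma sampled at 0.083, 0.25, 0.5, 1, 2, 4, 6, 8, 24 h; heparinized plasma after acetonitrile protein precipitation analysed by ESI-LC/MS-MS (LOQ 5 ng/mL); noncompartmental parameters with linear trapezoidal calculation.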

A short description of series [3]: Oral bioavailability in Wistar rat at 10 mg/kg administered as single dose measured up to 24 hrs ESI-LC/MS-MS analysis. The note with it: in vivo. Format: ADME, organism-based. The essentials:
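Single dose of compound: 3 mg/kg i.v. in solution (75% water : 25% of 75% Glycoferol/25% Cremophor) or 10 mg/kg p.o. as wet-milled suspension (0.6% methylcellulose, 0.5% Tween 80 in water); male Wistar rats n=3 per route, female C57Bl6 mice n=24 per route. Plasma sampled 0.25–24 h (p.o.), 0.083–24 h (i.v.); heparinized plasma, acetonitrile precipitation, ESI-LC/MS-MS (LOQ 1 ng/mL rat, 5 ng/mL mouse); noncompartmental analysis, linear trapezoidal.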

The source made the active and inactive calls. The calls are words filed in the database; no cut-off is given here.

Cytochrome P450 3A4, sequence (P08684 whole entry): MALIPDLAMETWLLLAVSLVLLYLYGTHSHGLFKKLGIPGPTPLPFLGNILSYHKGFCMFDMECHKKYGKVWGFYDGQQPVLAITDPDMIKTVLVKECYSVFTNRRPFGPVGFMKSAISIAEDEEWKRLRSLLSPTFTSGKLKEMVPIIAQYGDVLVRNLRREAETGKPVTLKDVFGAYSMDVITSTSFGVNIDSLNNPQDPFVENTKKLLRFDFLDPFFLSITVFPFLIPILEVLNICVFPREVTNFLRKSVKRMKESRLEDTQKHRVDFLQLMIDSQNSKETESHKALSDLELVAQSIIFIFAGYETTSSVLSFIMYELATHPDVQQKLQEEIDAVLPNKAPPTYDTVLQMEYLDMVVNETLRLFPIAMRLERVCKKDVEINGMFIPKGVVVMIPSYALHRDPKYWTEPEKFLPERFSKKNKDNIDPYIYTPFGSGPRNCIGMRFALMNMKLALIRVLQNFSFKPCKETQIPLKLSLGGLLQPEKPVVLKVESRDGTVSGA

For orientation: IC50 means the midpoint of a concentration-inhibition curve. Low readings indicate greater potency, high ones weaker potency. Usually clearance stands for the rate of elimination divided by the concentration. The low end stands for a low capacity for elimination, the high end for a high capacity for elimination. As usually defined, the bioavailability is dose-corrected exposure relative to a reference, in per cent. A lower bioavailability goes with little systemic uptake. Take `CC(C)(C)OC(=O)n1c2c(c3ccccc31)C[C@H]1C(=O)N3C[C@@H](CC(=O)O)C[C@H]3[C@@H]2N1C(=O)CC1CCC(F)(F)CC1`: the result with Mus musculus was Active. The molecule further displayed an IC50 on Cytochrome P450 3A4 above 50 µM. The CLH in series [1] is 0.184 mL/h/10^6 cells. In series [2], this molecule gave a clearance of 109 mL/min/kg. In addition, the bioavailability in series [3] was 9%.
